Measurements reported in ChEMBL document CHEMBL4024748, “Development of Potent Type I Protein Arginine Methyltransferase (PRMT) Inhibitors of Leukemia Cell Proliferation” (J Med Chem, 2017).
Calls of active or inactive are those of the source. The rule behind the calls is not given here.

How the values were obtained:
[1] = molecular target: Protein arginine N-methyltransferase 1 (Rattus norvegicus, UniProt Q63009); experiment: Inhibition of rat His-tagged PRMT1 (11 to 353 residues) expressed in Escherichia coli BL21(DE3) using biotinylated H4 peptide (1 to 21 residues) as substrate preincubated for 15 mins followed by substrate addition measured after 60 mins in presence of [3H]SAM by microbeta counting method
Protein arginine N-methyltransferase 1, sequence (Q63009 whole entry, the tested form may be a part): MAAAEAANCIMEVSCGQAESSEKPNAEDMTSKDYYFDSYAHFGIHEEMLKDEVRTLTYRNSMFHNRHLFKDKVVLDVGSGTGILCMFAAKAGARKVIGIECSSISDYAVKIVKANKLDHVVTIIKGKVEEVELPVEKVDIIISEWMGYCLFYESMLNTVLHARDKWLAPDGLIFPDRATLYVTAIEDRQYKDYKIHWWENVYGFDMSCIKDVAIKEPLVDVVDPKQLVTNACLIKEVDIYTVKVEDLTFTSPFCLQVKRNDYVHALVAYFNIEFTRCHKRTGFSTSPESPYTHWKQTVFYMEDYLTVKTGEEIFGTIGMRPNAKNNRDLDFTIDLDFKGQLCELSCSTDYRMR
In short: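 Radiometric assay in modified Tris buffer. His6-rPRMT1(11–353) preincubated with compound 15 min at RT, then substrate and [3H]-SAM added. Reaction 60 min at RT, stopped with cold stop solution, transferred to Flashplate for 60 min, washed with water/0.1% Tween-20, counted on Microbeta. IC50 from curve fit.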

[2] = molecular target: Protein arginine N-methyltransferase 1 (Rattus norvegicus) (UniProt Q63009); experiment: Inhibition of rat His-tagged PRMT1 (11 to 353 residues) expressed in Escherichia coli BL21(DE3) at 100 uM using biotinylated H4 peptide (1 to 21 residues) as substrate by TR-FRET assay
Protein arginine N-methyltransferase 1 (Rattus norvegicus), sequence (Q63009 whole entry, looked up, the tested form may be a part): as the sequence (Q63009 whole entry, the tested form may be a part) above
In short: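 Single-point screen at 100 µM. His6-rPRMT1(11–353) expressed in E. coli BL21(DE3) and purified by Ni affinity then gel filtration. Biotinylated H4(1–21) methylated, then product detected with Eu-labelled anti-H4R3me2a antibody plus ULight-streptavidin by TR-FRET. Percent inhibition read.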

[3] = tested on: MV4-11; experiment: Cytotoxicity against human MV4-11 cells assessed as decrease in cell viability at 6.25 to 12.5 uM after 96 hrs by Cell-Titer Glo assay; type: functional, cell-based
In short: (§1)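 Cells kept at 37°C, 5% CO2, exposed to compound or DMSO control for 96 h. Viability read by CellTiter-Glo luminescence after 2 min shaking to lyse and 10 min at room temperature. Triplicate wells, normalised to control cells. For long-term growth, log-phase seeding densities; cells counted and replated to the starting density with fresh compound on days 4 and 8.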

[4] = molecular target: Protein arginine N-methyltransferase 1 (Homo sapiens) (UniProt Q99873); experiment: Inhibition of PRMT1 in human MV411 cells assessed as reduction in arginine methylation after 48 hrs by Western blot analysis; type: cell-based
Protein arginine N-methyltransferase 1 (Homo sapiens), sequence (Q99873 whole entry, looked up): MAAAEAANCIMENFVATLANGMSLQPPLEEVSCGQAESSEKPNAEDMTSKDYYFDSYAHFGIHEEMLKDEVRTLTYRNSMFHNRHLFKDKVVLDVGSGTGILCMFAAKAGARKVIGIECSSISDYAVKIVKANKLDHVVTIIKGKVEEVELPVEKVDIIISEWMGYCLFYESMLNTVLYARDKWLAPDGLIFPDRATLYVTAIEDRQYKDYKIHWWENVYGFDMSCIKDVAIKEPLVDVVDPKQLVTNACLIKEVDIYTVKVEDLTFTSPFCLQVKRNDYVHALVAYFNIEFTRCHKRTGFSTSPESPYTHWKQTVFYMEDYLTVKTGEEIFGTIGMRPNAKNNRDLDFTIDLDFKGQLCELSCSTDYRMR
In short: (§2)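 MV4-11 cells treated with compound for 48 h. ADMA, SDMA and H4R3me2a read by western blot. Blots blocked in 5% nonfat milk in PBST, primary antibodies overnight at 4°C, HRP anti-rabbit secondary at 1:10000 for 1 h.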

[5] = tested on: MV4-11; experiment: Cell cycle arrest in human MV4-11 cells assessed as accumulation at G1 phase at 1.67 to 15 uM after 72 hrs by propidium iodide staining-based flow cytometry; type: functional
In short: (§3)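 MV4-11 cells in 6-well plates with compound or DMSO control, harvested at 72 h. Fixed overnight in 70% ethanol at 4°C, washed with PBS, stained 30 min at room temperature with propidium iodide/RNase buffer, analysed by flow cytometry. Mean ± SD of three replicates.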

[6] = tested on: MV4-11; experiment: Downregulation of HOXA9 mRNA levels in human MV4-11 cells up to 15 uM by qRT-PCR analysis; type: functional, cell-based
In short: (§4)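 MV4-11 cells treated with compound. mRNA measured by SYBR Green qRT-PCR with B2M as internal control. Fold change from ΔΔCt. Samples run in triplicate, mean ± SD.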

[7] = tested on: MV4-11; experiment: Induction of apoptosis in human MV4-11 cells up to 15 uM after 96 hrs by annexin V-FITC/propidium iodide staining-based flow cytometric method; type: functional, cell-based
In short: (§5)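 MV4-11 cells in 6-well plates with compound or DMSO control, harvested at 96 h. Stained with an Annexin V-FITC apoptosis detection kit and analysed by flow cytometry. Mean ± SD of three replicates.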

[8] = tested on: MV4-11; experiment: Downregulation of MEIS1 mRNA levels in human MV4-11 cells up to 15 uM by qRT-PCR analysis; type: functional, cell-based; in short: as §4
[9] = tested on: MV4-11; experiment: Downregulation of HOXA10 mRNA levels in human MV4-11 cells up to 15 uM by qRT-PCR analysis; type: functional, cell-based; in short: as §4
[10] = molecular target: Protein arginine N-methyltransferase 1 (Rattus norvegicus) (UniProt Q63009); experiment: Binding affinity to rat His-tagged PRMT1 (11 to 353 residues) expressed in Escherichia coli BL21(DE3) at 200 uM by STD-NMR spectroscopic method
In short: (§6)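 Rat PRMT1 (11–353), N-His6, expressed in E. coli BL21(DE3) with 0.4 mM IPTG at 16°C. Purified by Ni affinity and Superdex200. NMR used 5 µM PRMT1 in phosphate buffer pH 7.4 (20 mM NaH2PO4, 20 mM Na2HPO4, 100 mM NaCl) in D2O. Ligand at 200 µM in 5% DMSO-d6. CPMG run with 5, 2 and 1 µM PRMT1, plus STD.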

[11] = molecular target: Protein arginine N-methyltransferase 1 (Rattus norvegicus) (UniProt Q63009); experiment: Binding affinity to rat His-tagged PRMT1 (11 to 353 residues) expressed in Escherichia coli BL21(DE3) at 200 uM by 1D 1H CPMG-NMR spectroscopic method; in short: as §6
[12] = molecular target: Protein arginine N-methyltransferase 1 (Homo sapiens) (UniProt Q99873); experiment: Inhibition of PRMT1 in human MV411 cells assessed as reduction in ADMA levels after 48 hrs by Western blot analysis; type: cell-based; in short: as §2
[13] = tested on: MV4-11; experiment: Upregulation of MNDA mRNA levels in human MV4-11 cells by qRT-PCR analysis; type: functional, cell-based
In short: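 Treated MV4-11 cells analysed by SYBR Green qRT-PCR, with B2M as internal control. Fold change calculated by the ΔΔCt method. Samples run in triplicate and reported as mean ± SD.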

[14] = tested on: MRC5; experiment: Cytotoxicity against human MRC5 cells assessed as decrease in cell viability at 6.25 to 25 uM after 96 hrs by Cell-Titer Glo assay; type: cell-based; conditions: mrc5, 96 h
In short: (§7)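 Normal HUV-EC-C, MRC-5 and RCTEC cells at 37°C, 5% CO2, given compound or DMSO control for 96 h. Viability by CellTiter-Glo luminescence after 2 min shaking and 10 min at room temperature. Triplicate wells, normalised to control cells.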

[15] = tested on: MV4-11; experiment: Cell cycle arrest in human MV4-11 cells assessed as accumulation at G1 phase after 72 hrs by propidium iodide staining-based flow cytometry; type: functional; in short: as §3
[16] = tested on: U-937; experiment: Cytotoxicity against human U937 cells assessed as decrease in cell viability after 96 hrs by Cell-Titer Glo assay; type: functional, cell-based; in short: as §1
[17] = tested on: MV4-11; experiment: Induction of apoptosis in human MV4-11 cells after 96 hrs by annexin V-FITC/propidium iodide staining-based flow cytometric method; type: functional, cell-based; in short: as §5
[18] = tested on: MV4-11; experiment: Downregulation of MEIS1 mRNA levels in human MV4-11 cells by qRT-PCR analysis; type: functional, cell-based; in short: as §4
[19] = tested on: RCH-ACV; experiment: Cytotoxicity against human RCH-ACV cells assessed as decrease in cell viability after 96 hrs by Cell-Titer Glo assay; type: functional, cell-based; in short: as §1
[20] = Cytotoxicity against human HUV-EC-C cells assessed as decrease in cell viability at 6.25 to 25 uM after 96 hrs by Cell-Titer Glo assay; type: cell-based; in short: as §7
[21] = Cytotoxicity against human RCTEC cells assessed as decrease in cell viability at 6.25 to 25 uM after 96 hrs by Cell-Titer Glo assay; type: cell-based; in short: as §7
[22] = tested on: MV4-11; experiment: Downregulation of HOXA10 mRNA levels in human MV4-11 cells by qRT-PCR analysis; type: functional, cell-based; in short: as §4
[23] = tested on: REH; experiment: Cytotoxicity against human REH cells assessed as decrease in cell viability after 96 hrs by Cell-Titer Glo assay; type: functional, cell-based; in short: as §1
[24] = tested on: KOPN-8; experiment: Cytotoxicity against human KOPN8 cells assessed as decrease in cell viability after 96 hrs by Cell-Titer Glo assay; type: functional, cell-based; in short: as §1
[25] = tested on: RS4-11; experiment: Cytotoxicity against human RS4:11 cells assessed as decrease in cell viability after 96 hrs by Cell-Titer Glo assay; type: functional, cell-based; in short: as §1
[26] = tested on: THP-1; experiment: Cytotoxicity against human THP1 cells assessed as decrease in cell viability after 96 hrs by Cell-Titer Glo assay; type: functional, cell-based; in short: as §1
[27] = tested on: KMS-11; experiment: Cytotoxicity against human KMS11 cells assessed as decrease in cell viability after 96 hrs by Cell-Titer Glo assay; type: functional, cell-based; in short: as §1
[28] = tested on: MV4-11; experiment: Antiproliferative activity against human MV4-11 cells assessed as decrease in cell viability at 0.1 to 1000 uM by Cell-Titer Glo assay; type: functional, cell-based; conditions: TDE = time-dependent effect; in short: as §1
[29] = tested on: MV4-11; experiment: Downregulation of HOXA9 mRNA levels in human MV4-11 cells by qRT-PCR analysis; type: functional, cell-based; in short: as §4
[30] = molecular target: Protein arginine N-methyltransferase 1 (Homo sapiens) (UniProt Q99873); experiment: Inhibition of PRMT1 in human MV411 cells assessed as increase in SDMA levels after 48 hrs by Western blot analysis; type: cell-based; in short: as §2
[31] = tested on: MV4-11; experiment: Antiproliferative activity against human MV4-11 cells assessed as decrease in cell viability measured at day 12 by Cell-Titer Glo assay; type: functional, cell-based; conditions: MV4-11, 288 h; in short: as §1
[32] = molecular target: Protein arginine N-methyltransferase 1 (Homo sapiens) (UniProt Q99873); experiment: Inhibition of PRMT1 in human MV411 cells assessed as reduction in H4R3me2a levels after 48 hrs by Western blot analysis; type: cell-based; in short: as §2

Compound: CN(C)CCNC(=O)c1ccccc1Sc1ccccc1Cl
- IC50 [1]: > 50 µM

Compound: C=CCOc1ccc(CNCCc2ccc(S(N)(=O)=O)cc2)cc1
- inhibition [2]: > 80%
- IC50 [1]: 85 µM

Compound: CCOC(=O)c1c2c3ccccc3c3ccccc3c2cc2[n+]1CCc1ccccc1-2
- inhibition [2]: > 80%
- IC50 [1]: 53 µM

Compound: CN(C)CCNCc1ccccc1Sc1ccccc1F
- IC50 [1]: 45 µM

Compound: CN(C)CCN(C)Cc1ccccc1Sc1ccccc1F
- IC50 [1]: 0.71 µM

Compound: CN(C)CCN(C)Cc1ccccc1Sc1ccccc1
- IC50 [1]: 3.6 µM

Compound: CN(C)CCNCc1ccccc1Sc1ccccc1
- Activity [3]: inactive
- inhibition [4]: inactive
- Activity [5]: inactive
- Activity [6]: inactive
- Activity [7]: inactive
- Activity [8]: inactive
- Activity [9]: inactive
- IC50 [1]: > 50 µM

Compound: CN(C)CCNC(=O)c1ccccc1Sc1ccccc1
- IC50 [1]: > 50 µM

Compound: c1ccc(COc2cccc(CNCC3CCNCC3)c2)cc1
- inhibition [2]: > 80%
- IC50 [1]: 147 µM

Compound: CN(C)CCN(C)Cc1ccccc1Sc1cccc2ccccc12
- inhibition [2]: > 80%
- Activity [10]: Active
- IC50 [1]: 3 µM
- Activity [11]: Active

Compound: CN(C)CCNC(=O)c1ccccc1Sc1ccccc1F
- IC50 [1]: > 200 µM

Compound: CN(C)CCN(C)Cc1ccccc1Sc1ccccc1Cl
- IC50 [1]: 0.39 µM

Compound: CNCCN(C)Cc1ccccc1Sc1ccccc1Cl
- Activity [3]: Active
- inhibition [12]: Dose-dependent effect
- Activity [13]: Active
- Activity [14]: Non-Toxic
- Activity [10]: Active
- Activity [15]: Dose-dependent effect
- Activity [16]: Dose-dependent effect
- Activity [17]: Dose-dependent effect
- Activity [18]: Dose-dependent effect
- Activity [19]: Dose-dependent effect
- Activity [20]: Non-Toxic
- Activity [21]: Non-Toxic
- Activity [22]: Dose-dependent effect
- Activity [23]: Dose-dependent effect
- Activity [24]: Dose-dependent effect
- Activity [25]: Dose-dependent effect
- Activity [26]: Dose-dependent effect
- Activity [27]: Dose-dependent effect
- Activity [28]: Tde
- Activity [29]: Dose-dependent effect
- inhibition [30]: Dose-dependent effect
- IC50 [31]: 1.08 µM
- inhibition [32]: Dose-dependent effect
- IC50 [1]: 0.006 µM
- Activity [11]: Active

Compound: CN(C)CCNCc1ccccc1Sc1ccccc1Cl
- IC50 [1]: 54 µM

Compound: CCCNCc1cc(Br)cc(Br)c1OC
- inhibition [2]: > 80%

Compound: CN(C)CCNCc1ccccc1Sc1cccc2ccccc12
- IC50 [1]: 34 µM

Compound: Cc1ccc(-c2cc(CC(=O)c3c(O)cc(O)cc3O)n[nH]2)cc1
- inhibition [2]: > 80%
- IC50 [1]: 49 µM

Compound: CN(C)CCNC(=O)c1ccccc1Sc1cccc2ccccc12
- IC50 [1]: > 200 µM

Compound: COc1ccc(N(C(=O)C2CCCCC2)S(=O)(=O)c2ccccc2)cc1
- inhibition [2]: > 80%
